# Assays:
# Plasma [1] = test: AUC (infinity) in CD-1 mouse plasma at 0.1 mg/kg, ip administered as single dose after […] by UPLC-MS/MS method; type: ADME, organism-based; set-up: dose 0.1 mg/kg, time infinity, route intraperitoneal; settings: in vivo
# [2] = Tmax in CD-1 mouse liver at 1 mg/kg, ip administered as single dose after 24 hrs by UPLC-MS/MS method; type: ADME, organism-based
# Summary of the method: (§1)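 Adult male CD-1 mice (25–39 g), one i.p. dose of 0.1, 1 or 10 mg/kg. […] Drug levels measured by UPLC–MS/MS and reported as means ± SEM. […] Serum ALT was also monitored.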
# [3] = Ratio of Cmax in CD-1 mouse liver to plasma at 1 mg/kg, ip administered as single dose after 24 hrs; type: ADME, organism-based
# Summary of the method: (§2)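 Adult male CD-1 mice (25–39 g) received one intraperitoneal dose. Plasma and liver were sampled at set time points, n = 3 mice per time point. Compound levels were measured by UPLC–MS/MS.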
# [4] = Ratio of AUClast in CD-1 mouse liver to plasma at 0.1 mg/kg, ip administered as single dose after […]; type: ADME, organism-based; settings: read-out: Ratio AUC
# [5] = AUClast in CD-1 mouse liver at 10 mg/kg, ip administered as single dose after 24 hrs by UPLC-MS/MS method; type: ADME, organism-based; summary of the method: as §1
# [6] = AUClast in CD-1 mouse plasma at 10 mg/kg, ip administered as single dose after 24 hrs by UPLC-MS/MS method; type: ADME, organism-based; summary of the method: as §1
# [7] = Permeability of the compound by PAMPA; type: physicochemical; settings: read-out: permeability
# Summary of the method: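 Passive diffusion measured by stirred double-sink PAMPA; permeability expressed in 10⁻⁶ cm/s.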
# [8] = Tmax in CD-1 mouse liver at 0.1 mg/kg, ip administered as single dose after […] by UPLC-MS/MS method; type: ADME, organism-based
# [9] = Ratio of Cmax in CD-1 mouse liver to plasma at 0.1 mg/kg, ip administered as single dose after 24 hrs; type: ADME, organism-based; summary of the method: as §2
# [10] = Cmax in CD-1 mouse liver at 0.1 mg/kg, ip administered as single dose after […] by UPLC-MS/MS method; type: ADME, organism-based; set-up: dose 0.1 mg/kg, route intraperitoneal
# [11] = AUClast in CD-1 mouse plasma at 0.1 mg/kg, ip administered as single dose after 24 hrs by UPLC-MS/MS method; type: ADME, organism-based; summary of the method: as §1
# [12] = Tmax in CD-1 mouse plasma at 0.1 mg/kg, ip administered as single dose after 24 hrs by UPLC-MS/MS method; type: ADME, organism-based; summary of the method: as §1
# Plasma [13] = test: Cmax in CD-1 mouse plasma at 0.1 mg/kg, ip administered as single dose after […] by UPLC-MS/MS method; type: ADME, organism-based; set-up: dose 0.1 mg/kg, route intraperitoneal; settings: in vivo
# [14] = AUClast in CD-1 mouse liver at 1 mg/kg, ip administered as single dose after 24 hrs by UPLC-MS/MS method; type: ADME, organism-based; summary of the method: as §1
# [15] = AUClast in CD-1 mouse liver at 0.1 mg/kg, ip administered as single dose after 24 hrs by UPLC-MS/MS method; type: ADME, organism-based; summary of the method: as §1
# [16] = Tmax in CD-1 mouse plasma at 10 mg/kg, ip administered as single dose after 24 hrs by UPLC-MS/MS method; type: ADME, organism-based; summary of the method: as §1
# [17] = Ratio of AUClast in CD-1 mouse liver to plasma at 1 mg/kg, ip administered as single dose after 24 hrs; type: ADME, organism-based; settings: read-out: Ratio AUC
# Summary of the method: (§3)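 Adult male CD-1 mice (25–39 g), n = 3 per sampling time point, given one i.p. dose (0.1, 1 or 10 mg/kg). Plasma and liver levels measured by UPLC–MS/MS. […] Serum ALT was monitored alongside.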
# [18] = Cmax in CD-1 mouse plasma at 1 mg/kg, ip administered as single dose after 24 hrs by UPLC-MS/MS method; type: ADME, organism-based; set-up: dose 1 mg/kg, route intraperitoneal; summary of the method: as §1
# [19] = Tmax in CD-1 mouse liver at 0.1 mg/kg, ip administered as single dose after 24 hrs by UPLC-MS/MS method; type: ADME, organism-based; summary of the method: as §1
# [20] = Cmax in CD-1 mouse liver at 0.1 mg/kg, ip administered as single dose after 24 hrs by UPLC-MS/MS method; type: ADME, organism-based; set-up: dose 0.1 mg/kg, route intraperitoneal; summary of the method: as §1
# [21] = Tmax in CD-1 mouse liver at 10 mg/kg, ip administered as single dose after 24 hrs by UPLC-MS/MS method; type: ADME, organism-based; summary of the method: as §1
# [22] = AUClast in CD-1 mouse liver at 0.1 mg/kg, ip administered as single dose after […] by UPLC-MS/MS method; type: ADME, organism-based
# [23] = Ratio of AUClast in CD-1 mouse liver to plasma at 0.1 mg/kg, ip administered as single dose after 24 hrs; type: ADME, organism-based; settings: read-out: Ratio AUC; summary of the method: as §3
# [24] = Tmax in CD-1 mouse plasma at 1 mg/kg, ip administered as single dose after 24 hrs by UPLC-MS/MS method; type: ADME, organism-based; summary of the method: as §1
# [25] = Cmax in CD-1 mouse liver at 1 mg/kg, ip administered as single dose after 24 hrs by UPLC-MS/MS method; type: ADME, organism-based; set-up: dose 1 mg/kg, route intraperitoneal; summary of the method: as §1
# [26] = Drug uptake in CD-1 mouse liver at 1 mg/kg, ip administered as single dose after 24 hrs by UPLC-MS/MS method; type: ADME, organism-based; settings: read-out: Drug uptake; summary of the method: as §1
# [27] = Drug uptake in CD-1 mouse liver at 0.1 mg/kg, ip administered as single dose after 5 mins by UPLC-MS/MS method; type: ADME, organism-based; settings: read-out: Drug uptake; summary of the method: as §1
# [28] = AUClast in CD-1 mouse plasma at 0.1 mg/kg, ip administered as single dose after […] by UPLC-MS/MS method; type: ADME, organism-based
# [29] = Ratio of Cmax in CD-1 mouse liver to plasma at 10 mg/kg, ip administered as single dose after 24 hrs; type: ADME, organism-based; summary of the method: as §2
# [30] = Cmax in CD-1 mouse liver at 10 mg/kg, ip administered as single dose after 24 hrs by UPLC-MS/MS method; type: ADME, organism-based; set-up: dose 10 mg/kg, route intraperitoneal; summary of the method: as §1
# [31] = Cmax in CD-1 mouse plasma at 10 mg/kg, ip administered as single dose after 24 hrs by UPLC-MS/MS method; type: ADME, organism-based; set-up: dose 10 mg/kg, route intraperitoneal; summary of the method: as §1
# [32] = Ratio of AUC (infinity) in CD-1 mouse liver to plasma at 0.1 mg/kg, ip administered as single dose after […]; type: ADME, organism-based; settings: read-out: Ratio AUC
# Plasma [33] = test: Tmax in CD-1 mouse plasma at 0.1 mg/kg, ip administered as single dose after […] by UPLC-MS/MS method; type: ADME, organism-based; settings: in vivo
# [34] = Ratio of Cmax in CD-1 mouse liver to plasma at 0.1 mg/kg, ip administered as single dose after […]; type: ADME, organism-based; settings: liver and plasma
# [35] = Cmax in CD-1 mouse plasma at 0.1 mg/kg, ip administered as single dose after 24 hrs by UPLC-MS/MS method; type: ADME, organism-based; set-up: dose 0.1 mg/kg, route intraperitoneal; summary of the method: as §1
# [36] = Ratio of AUClast in CD1 mouse liver to plasma at 10 mg/kg, ip administered as single dose after 24 hrs; type: ADME, organism-based; settings: CD-1, mouse, read-out: Ratio AUC; summary of the method: as §3
# [37] = AUClast in CD-1 mouse plasma at 1 mg/kg, ip administered as single dose after 24 hrs by UPLC-MS/MS method; type: ADME, organism-based; summary of the method: as §1
smiles,measurement,setting,value
Cc1oc(-c2ccc(Cl)c(Cl)c2)nc1CN1CCC(C(=O)NCCCN2C[C@H](C)C[C@H](C)C2)CC1,AUC,Plasma [1],0.0639 µM·h
same,Tmax,[2],4 h
same,Kp at 24 h,[3],67
same,Kp at […],[4],448
same,AUC(0-t) at 24 h,[5],719 µM·h
same,AUC(0-t) at 24 h,[6],17.6 µM·h
same,Papp,[7],522 ×10⁻⁶ cm/s
same,Tmax at […],[8],7 h
same,Kp at 24 h,[9],126
same,Cmax at […],[10],1110 nM
same,AUC(0-t) at 24 h,[11],0.0494 µM·h
same,Tmax,[12],4.98 min
same,Cmax,Plasma [13],8.76 nM
same,AUC(0-t) at 24 h,[14],197 µM·h
same,AUC(0-t) at 24 h,[15],19.7 µM·h
same,Tmax,[16],4.98 min
same,Kp at 24 h,[17],224
same,Cmax,[18],146 nM
same,Tmax,[19],7 h
same,Cmax,[20],1110 nM
same,Tmax,[21],7 h
same,AUC(0-t) at […],[22],52.3 µM·h
same,Kp at 24 h,[23],399
same,Tmax,[24],0.25 h
same,Cmax,[25],9820 nM
same,concentration at 24 h,[26],3330 to 9820 nM
same,concentration at 5 min,[27],390 nM
same,AUC(0-t) at […],[28],0.117 µM·h
same,Kp at 24 h,[29],7
same,Cmax,[30],34500 nM
same,Cmax,[31],4740 nM
same,Kp at […],[32],510
same,Tmax,Plasma [33],4.98 min
same,Kp at […],[34],126
same,Cmax,[35],8.76 nM
same,Kp at 24 h,[36],41
same,AUC(0-t) at 24 h,[37],0.88 µM·h
